# From ChEMBL document CHEMBL3098102, “1,2,3-Triazole-derived naphthalimides as a novel type of potential antimicrobial agents: synthesis, antimicrobial activity, interaction with calf thymus DNA and human serum albumin” (Bioorg Med Chem Lett, 2014)
# How the values were obtained:
# Assay type in all cases: functional
# [1] = tested on: Escherichia coli; assay: Ratio of chloromycin MIC to compound MIC for Escherichia coli DH52 after 24 hrs by two-fold serial dilution method
# [2] = tested on: Saccharomyces cerevisiae; assay: Antimicrobial activity against Saccharomyces cerevisiae by two-fold serial dilution method
# In short: (§1)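 MIC read by broth microdilution in microdilution plates.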
# [3] = tested on: Aspergillus flavus; assay: Antimicrobial activity against Aspergillus flavus after 24 hrs by two-fold serial dilution method; in short: as §1
# [4] = tested on: Candida albicans; assay: Antimicrobial activity against Candida albicans after 24 hrs by two-fold serial dilution method; in short: as §1
# [5] = tested on: Shigella dysenteriae; assay: Antimicrobial activity against Shigella dysenteriae after 24 hrs by two-fold serial dilution method
# [6] = tested on: Pseudomonas aeruginosa; assay: Antimicrobial activity against Pseudomonas aeruginosa after 24 hrs by two-fold serial dilution method; in short: as §1
# [7] = tested on: Escherichia coli; assay: Antimicrobial activity against Escherichia coli DH52 after 24 hrs by two-fold serial dilution method; conditions: DH52, 24 h
# [8] = Antimicrobial activity against Bacillus proteus after 24 hrs by two-fold serial dilution method; in short: as §1
# [9] = tested on: Micrococcus luteus; assay: Antimicrobial activity against Micrococcus luteus ATCC 4698 after 24 hrs by two-fold serial dilution method; conditions: ATCC 4698, 24 h
# [10] = tested on: Bacillus subtilis; assay: Antimicrobial activity against Bacillus subtilis after 24 hrs by two-fold serial dilution method; in short: as §1
# [11] = tested on: Staphylococcus aureus; assay: Antimicrobial activity against methicillin-resistant Staphylococcus aureus N315 after 24 hrs by two-fold serial dilution method; conditions: N315, 24 h
# [12] = tested on: Staphylococcus aureus; assay: Antimicrobial activity against Staphylococcus aureus ATCC 25923 after 24 hrs by two-fold serial dilution method; conditions: ATCC 25923, 24 h
SMILES,Ratio [1],MIC [2] [µg/mL],MIC [3] [µg/mL],MIC [4] [µg/mL],MIC [5] [µg/mL],MIC [6] [µg/mL],MIC [7] [µg/mL],MIC [8] [µg/mL],MIC [9] [µg/mL],MIC [10] [µg/mL],MIC [11] [µg/mL],MIC [12] [µg/mL]
O=C1c2cccc3c(Br)ccc(c23)C(=O)N1N(Cc1cn(Cc2cccc(Cl)c2)nn1)Cc1cn(Cc2cccc(Cl)c2)nn1,2,64,> 512,64,> 512,64,2,> 512,> 512,256,> 512,256
CCCCCCn1cc(CN(Cc2cn(CCCCCC)nn2)N2C(=O)c3cccc4c(Br)ccc(c34)C2=O)nn1.Cl.Cl,–,> 512,32,> 512,> 512,512,512,> 512,512,> 512,> 512,> 512
O=C1c2cccc3c(Br)ccc(c23)C(=O)N1N(Cc1cn(Cc2ccc(Cl)cc2)nn1)Cc1cn(Cc2ccc(Cl)cc2)nn1,2,> 512,> 512,> 512,256,512,2,> 512,64,256,> 512,> 512
Cl.Cl.O=C1c2cccc3c(Br)ccc(c23)C(=O)N1N(Cc1cn(Cc2ccccc2F)nn1)Cc1cn(Cc2ccccc2F)nn1,–,> 512,64,> 512,> 512,> 512,16,> 512,256,> 512,> 512,> 512
O=C1c2cccc3c(Br)ccc(c23)C(=O)N1N(Cc1cn(Cc2ccc(Cl)c(Cl)c2)nn1)Cc1cn(Cc2ccc(Cl)c(Cl)c2)nn1,2,64,> 512,256,> 512,256,1,512,> 512,> 512,> 512,> 512
CCCCn1cc(CN(Cc2cn(CCCC)nn2)N2C(=O)c3cccc4c(Br)ccc(c34)C2=O)nn1.Cl.Cl,–,> 512,64,> 512,> 512,> 512,> 512,> 512,> 512,512,> 512,> 512
OC(Cn1cncn1)(Cn1cncn1)c1ccc(F)cc1F [FLUCONAZOLE],–,4,256,2,–,–,–,–,–,–,–,–
Cl.Cl.O=C1c2cccc3c(Br)ccc(c23)C(=O)N1N(Cc1cn(Cc2cccc(F)c2)nn1)Cc1cn(Cc2cccc(F)c2)nn1,–,> 512,32,> 512,> 512,> 512,16,> 512,256,> 512,> 512,> 512
CCn1cc(C(=O)O)c(=O)c2cc(F)c(N3CCNCC3)cc21 [NORFLOXACIN],–,–,–,–,2,1,2,2,1,2,1,4
O=C1c2cccc3c(Br)ccc(c23)C(=O)N1N(Cc1cn(Cc2cccc(F)c2)nn1)Cc1cn(Cc2cccc(F)c2)nn1,–,> 512,32,> 512,> 512,> 512,16,> 512,256,> 512,> 512,> 512
O=C1c2cccc3c(Br)ccc(c23)C(=O)N1N(Cc1cn(Cc2ccc(F)cc2F)nn1)Cc1cn(Cc2ccc(F)cc2F)nn1,–,> 512,> 512,> 512,> 512,> 512,64,> 512,512,256,> 512,> 512
CCCCCCn1cc(CN(Cc2cn(CCCCCC)nn2)N2C(=O)c3cccc4c(Br)ccc(c34)C2=O)nn1,–,> 512,64,> 512,> 512,512,512,> 512,> 512,> 512,> 512,> 512
Cl.Cl.O=C1c2cccc3c(Br)ccc(c23)C(=O)N1N(Cc1cn(Cc2ccc(F)cc2)nn1)Cc1cn(Cc2ccc(F)cc2)nn1,–,> 512,512,> 512,> 512,> 512,32,512,512,> 512,> 512,> 512
O=C1c2cccc3c(Br)ccc(c23)C(=O)N1N(Cc1cn(Cc2ccc([N+](=O)[O-])cc2)nn1)Cc1cn(Cc2ccc([N+](=O)[O-])cc2)nn1,–,> 512,> 512,> 512,> 512,> 512,256,> 512,512,256,> 512,> 512
Cl.Cl.O=C1c2cccc3c(Br)ccc(c23)C(=O)N1N(Cc1cn(Cc2ccc(F)cc2F)nn1)Cc1cn(Cc2ccc(F)cc2F)nn1,–,> 512,> 512,512,> 512,> 512,32,> 512,512,128,> 512,> 512
O=C(N[C@H](CO)[C@H](O)c1ccc([N+](=O)[O-])cc1)C(Cl)Cl [CHLORAMPHENICOL],–,–,–,–,32,4,–,32,–,32,–,–
O=C1c2cccc3c(Br)ccc(c23)C(=O)N1N(Cc1cn(Cc2ccc(F)cc2)nn1)Cc1cn(Cc2ccc(F)cc2)nn1,–,> 512,> 512,> 512,> 512,> 512,32,> 512,512,> 512,> 512,> 512
O=C1c2cccc3c(Br)ccc(c23)C(=O)N1N(Cc1cn(Cc2ccccc2F)nn1)Cc1cn(Cc2ccccc2F)nn1,–,> 512,64,> 512,> 512,> 512,32,> 512,256,> 512,> 512,> 512
CCCCn1cc(CN(Cc2cn(CCCC)nn2)N2C(=O)c3cccc4c(Br)ccc(c34)C2=O)nn1,–,> 512,64,> 512,> 512,> 512,> 512,> 512,> 512,> 512,> 512,> 512
